ChEMBL document CHEMBL2176954, “General synthesis of β-alanine-containing spider polyamine toxins and discovery of nephila polyamine toxins 1 and 8 as highly potent inhibitors of ionotropic glutamate receptors” (J Med Chem, 2012)
pIC50: −log10 of the molar value.

How the values were obtained:
Type in all cases: functional, cell-based, Oocyte
[1] = target: Glutamate receptor ionotropic, NMDA 2A (Rattus norvegicus, UniProt P35439+Q00959); experiment: Antagonist activity at rat glutamate N1/2A receptor expressed in Xenopus oocytes at membrane potential -60 mV by two-electrode voltage-clamp electrophysiology assay
Chain of Glutamate receptor ionotropic, NMDA 2A (Q00959 whole entry, one chain of several): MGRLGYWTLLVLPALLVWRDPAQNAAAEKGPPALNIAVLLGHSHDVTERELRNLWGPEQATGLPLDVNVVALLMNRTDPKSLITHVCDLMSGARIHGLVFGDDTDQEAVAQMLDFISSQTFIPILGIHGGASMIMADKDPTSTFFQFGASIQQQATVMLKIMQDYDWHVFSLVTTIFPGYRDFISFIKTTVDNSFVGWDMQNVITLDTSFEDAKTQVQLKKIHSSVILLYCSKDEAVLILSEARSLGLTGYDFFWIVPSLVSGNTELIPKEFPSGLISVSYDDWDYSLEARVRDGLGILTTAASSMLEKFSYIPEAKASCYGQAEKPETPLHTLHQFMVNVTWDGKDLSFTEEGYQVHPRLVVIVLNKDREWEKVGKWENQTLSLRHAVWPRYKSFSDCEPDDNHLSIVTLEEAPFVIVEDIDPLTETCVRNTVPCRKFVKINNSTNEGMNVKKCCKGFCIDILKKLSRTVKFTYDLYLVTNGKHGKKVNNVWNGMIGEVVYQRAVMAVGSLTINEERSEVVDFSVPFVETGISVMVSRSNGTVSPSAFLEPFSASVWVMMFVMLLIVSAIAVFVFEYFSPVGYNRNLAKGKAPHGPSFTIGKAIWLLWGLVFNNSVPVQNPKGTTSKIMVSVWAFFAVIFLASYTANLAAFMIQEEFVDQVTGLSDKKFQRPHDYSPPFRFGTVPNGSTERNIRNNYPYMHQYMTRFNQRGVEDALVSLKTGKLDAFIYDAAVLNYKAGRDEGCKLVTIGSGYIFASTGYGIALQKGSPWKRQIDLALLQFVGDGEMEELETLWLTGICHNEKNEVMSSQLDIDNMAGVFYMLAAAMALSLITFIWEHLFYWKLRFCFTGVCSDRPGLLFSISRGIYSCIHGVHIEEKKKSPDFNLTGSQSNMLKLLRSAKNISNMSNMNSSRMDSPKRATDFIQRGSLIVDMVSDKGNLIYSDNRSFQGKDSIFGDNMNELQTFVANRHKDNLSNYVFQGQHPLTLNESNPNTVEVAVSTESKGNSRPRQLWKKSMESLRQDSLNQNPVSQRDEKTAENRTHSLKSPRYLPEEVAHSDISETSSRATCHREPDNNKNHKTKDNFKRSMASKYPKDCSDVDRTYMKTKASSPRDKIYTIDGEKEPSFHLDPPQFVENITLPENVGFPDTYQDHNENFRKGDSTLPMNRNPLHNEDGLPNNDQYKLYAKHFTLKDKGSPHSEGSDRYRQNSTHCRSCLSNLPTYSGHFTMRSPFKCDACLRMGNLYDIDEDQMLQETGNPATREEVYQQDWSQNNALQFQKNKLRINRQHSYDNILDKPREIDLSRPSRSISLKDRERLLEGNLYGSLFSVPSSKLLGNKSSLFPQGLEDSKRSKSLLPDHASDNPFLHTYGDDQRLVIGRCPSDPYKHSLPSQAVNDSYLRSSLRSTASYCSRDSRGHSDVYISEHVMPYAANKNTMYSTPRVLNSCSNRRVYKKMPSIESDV
Summary of the method: (§1)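 Two-electrode voltage clamp at −60 mV on oocytes expressing the iGlu receptor subtype. Cells first received a maximally effective agonist concentration, then increasing toxin concentrations co-applied with agonist. IC50 values are means from 6 to 12 experiments, reported with 95% confidence intervals.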

Glutamate receptor 1 = Glutamate receptor 1 (Rattus norvegicus, UniProt P19490); experiment: Antagonist activity at rat GluA1 receptor expressed in Xenopus oocytes at membrane potential -60 mV by two-electrode voltage-clamp electrophysiology assay; summary of the method: as §1
Chain of Glutamate receptor 1 (P19490 whole entry): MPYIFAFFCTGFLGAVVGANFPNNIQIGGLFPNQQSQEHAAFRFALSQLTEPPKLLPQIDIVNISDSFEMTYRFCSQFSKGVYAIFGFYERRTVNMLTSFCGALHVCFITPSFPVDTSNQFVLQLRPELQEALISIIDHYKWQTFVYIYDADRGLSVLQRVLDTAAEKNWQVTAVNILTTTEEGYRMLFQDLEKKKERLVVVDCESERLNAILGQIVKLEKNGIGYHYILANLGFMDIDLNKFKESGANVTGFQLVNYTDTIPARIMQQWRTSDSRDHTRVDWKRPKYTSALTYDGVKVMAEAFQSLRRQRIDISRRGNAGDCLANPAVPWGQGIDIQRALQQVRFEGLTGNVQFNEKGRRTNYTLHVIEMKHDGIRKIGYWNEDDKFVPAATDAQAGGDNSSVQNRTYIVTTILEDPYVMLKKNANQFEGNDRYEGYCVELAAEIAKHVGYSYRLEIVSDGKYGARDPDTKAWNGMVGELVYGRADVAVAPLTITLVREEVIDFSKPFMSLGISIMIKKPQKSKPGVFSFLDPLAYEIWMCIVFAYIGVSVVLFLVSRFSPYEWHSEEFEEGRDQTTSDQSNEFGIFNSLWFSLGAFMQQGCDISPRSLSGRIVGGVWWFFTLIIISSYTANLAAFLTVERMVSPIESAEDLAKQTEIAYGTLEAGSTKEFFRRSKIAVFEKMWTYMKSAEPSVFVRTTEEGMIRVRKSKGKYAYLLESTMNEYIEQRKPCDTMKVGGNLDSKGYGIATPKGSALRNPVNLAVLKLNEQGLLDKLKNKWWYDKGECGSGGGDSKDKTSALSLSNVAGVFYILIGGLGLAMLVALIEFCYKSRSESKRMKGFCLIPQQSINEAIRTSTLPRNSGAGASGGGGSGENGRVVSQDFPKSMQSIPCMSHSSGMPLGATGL

[2] = target: T1, Glutamate receptor ionotropic, kainate 1 (Rattus norvegicus, UniProt P22756); experiment: Antagonist activity at rat GluK1 receptor expressed in Xenopus oocytes at membrane potential -60 mV by two-electrode voltage-clamp electrophysiology assay; summary of the method: as §1
T1 sequence (P22756 whole entry): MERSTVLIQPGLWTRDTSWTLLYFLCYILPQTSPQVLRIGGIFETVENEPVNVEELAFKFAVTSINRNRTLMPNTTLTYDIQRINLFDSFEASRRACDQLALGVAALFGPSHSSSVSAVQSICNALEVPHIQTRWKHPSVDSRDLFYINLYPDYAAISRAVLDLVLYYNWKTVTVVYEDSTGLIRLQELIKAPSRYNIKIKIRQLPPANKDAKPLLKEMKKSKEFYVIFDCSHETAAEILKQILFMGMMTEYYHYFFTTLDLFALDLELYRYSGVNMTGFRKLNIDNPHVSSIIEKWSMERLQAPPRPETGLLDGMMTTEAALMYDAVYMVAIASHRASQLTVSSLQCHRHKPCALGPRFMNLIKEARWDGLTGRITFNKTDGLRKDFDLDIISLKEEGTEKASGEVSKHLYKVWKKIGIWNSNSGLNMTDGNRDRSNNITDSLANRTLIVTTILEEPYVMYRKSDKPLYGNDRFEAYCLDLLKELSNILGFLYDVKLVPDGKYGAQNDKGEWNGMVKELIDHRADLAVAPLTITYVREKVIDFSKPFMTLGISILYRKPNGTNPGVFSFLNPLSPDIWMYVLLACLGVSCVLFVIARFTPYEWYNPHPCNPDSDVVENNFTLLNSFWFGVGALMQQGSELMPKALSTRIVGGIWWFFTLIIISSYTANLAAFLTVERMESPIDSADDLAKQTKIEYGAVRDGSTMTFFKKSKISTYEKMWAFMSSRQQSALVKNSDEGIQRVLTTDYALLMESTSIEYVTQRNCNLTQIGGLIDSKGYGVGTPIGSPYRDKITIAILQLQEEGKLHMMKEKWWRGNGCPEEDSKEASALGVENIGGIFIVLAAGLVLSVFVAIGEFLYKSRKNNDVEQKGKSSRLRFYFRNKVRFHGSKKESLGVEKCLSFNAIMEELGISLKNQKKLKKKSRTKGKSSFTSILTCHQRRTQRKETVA

[3] = target: T1, Glutamate receptor ionotropic, kainate 1; experiment: Antagonist activity at rat GluK1 receptor expressed in Xenopus oocytes by two-electrode voltage-clamp at membrane potential -60 to -80 mV electrophysiology assay
Summary of the method: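 GluK1-expressing oocytes were clamped by two-electrode voltage clamp and given a maximally effective agonist concentration, then increasing toxin concentrations plus agonist. IC50 was determined at −60 mV and at −80 mV to assess voltage dependence of block. Values at −60 mV are means of 6 to 12 experiments.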

Row | SMILES | pIC50 [1] | pIC50 (Glutamate receptor 1) | pIC50 [2] | pIC50 [3]
1 | N=C(N)NCCC[C@H](N)C(=O)NCCCNCCCNCCCCCNC(=O)[C@H](CC(N)=O)NC(=O)Cc1ccc(O)cc1O | 6.75 | 6.87 | – | –
2 | C[C@H](NC(=O)CNC(=O)[C@@H](N)CCCNC(=N)N)C(=O)NCCCCNCCC(=O)NCCCCCNC(=O)[C@H](CC(N)=O)NC(=O)Cc1ccc(O)cc1O | < 5.00 | 5.97 | 5.59 | –
3 | NCCCNCCCCNCCC(=O)NCCCCCNC(=O)[C@H](CC(N)=O)NC(=O)Cc1c[nH]c2ccccc12 | 6.82 | 7.57 | 9.09 | 9.55
4 | NCCCNCCCCNCCC(=O)NCCCCCNC(=O)[C@H](CC(N)=O)NC(=O)Cc1c[nH]c2cccc(O)c12 | 5.86 | 7.29 | 9.48 | 9.72
5 | NCCCNCCCCNCCC(=O)NCCCCCNC(=O)[C@H](CC(N)=O)NC(=O)Cc1ccc(O)cc1O [JORO SPIDER TOXIN 3] | 5.77 | 7.19 | 7.72 | –
6 | N=C(N)NCCC[C@H](N)C(=O)NCCCCNCCC(=O)NCCCCCNC(=O)[C@H](CC(N)=O)NC(=O)Cc1ccc(O)cc1O [NEPHILA SPIDER TOXIN 3] | 5.27 | 6.86 | 6.79 | –
